Laboratory results as given in PubChem BioAssay.
Active and inactive are the calls of the source.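 Rule for the calls, unless noted: active = fluorescence slope after compound addition differing from the mean of all tested samples at 99.7% confidence, mostly higher but some lower; inactive = the rest.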

How the values were obtained:
[1] = inhibitors of TNFa-induced NFkB p65 translocation, primary screen, imaging, HUVEC, MLSMR starter and 10KST1 sets (AID 438;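 active = inhibition above 20% together with a positive visual image hit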;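 note: compound added about 3h40 before a 20 min TNFalpha stimulation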;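 for inhibition: signal is the nuclear over cytoplasmic p65 intensity ratio per well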); conditions: HUVEC TNFa-induced p65 nuclear translocation; cell count: measured here: nuclei count (cytotoxicity indicator), at 2.08 µM; inhibition: at 2 µM, stronger effect = higher value, 0% TNFa-plus-vehicle, 100% no-TNFa wells
[2] = reduction of polyQ htt aggregates in cells – imaging, exon1htt(103Q)mCFP cells, high-content imaging, primary screen (AID 483;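 active = visual image review flags a hit and inhibition of aggregation exceeds 20%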;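 note: compound exposure lasted 3 days before fixation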;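 for nuclei count: percent of the per-plate median nuclei count of sample wells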); conditions: exon1htt(103Q)mCFP cell line, aggregate imaging, at 2 µM; inhibition of aggregation: stronger effect = higher value; nuclei count: measured here: cell count, toxicity
[3] = endothelial E-selectin expression blockers – imaging, HUVEC, immunofluorescence, MLSMR starter and 10KST1 sets, primary screen (AID 487;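 active = visually confirmed hit in the image check and inhibition above 20%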;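 for inhibition: signal is fraction of cell area covered by stained E-selectin grains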;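 for nuclei count: 100% = median nuclei count of all wells on the same plate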); conditions: HUVEC TNFalpha-induced E-selectin immunofluorescence imaging, at 2 µM; inhibition: stronger effect = higher value; nuclei count: measured here: cell number, toxicity
[4] = target: Voltage-gated potassium channel subunit beta-2 (Rattus norvegicus) (UniProt P62483); experiment: inhibitors of rat Kvbeta2 reductase activity – biochemical, NADPH fluorescence, primary screen (AID 622;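 active = fluorescence slope higher than the sample average by over 3 SD, cut at about -0.22 in these data, passing the limit was not always enough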;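 note: slope of raw intensity against log time taken from 70 to 1610 s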); conditions: recombinant KvBeta, 4-cyanobenzaldehyde reduction, at 10 µM, stronger effect = higher value
Sequence of Voltage-gated potassium channel subunit beta-2 (Rattus norvegicus) (P62483 whole entry, looked up): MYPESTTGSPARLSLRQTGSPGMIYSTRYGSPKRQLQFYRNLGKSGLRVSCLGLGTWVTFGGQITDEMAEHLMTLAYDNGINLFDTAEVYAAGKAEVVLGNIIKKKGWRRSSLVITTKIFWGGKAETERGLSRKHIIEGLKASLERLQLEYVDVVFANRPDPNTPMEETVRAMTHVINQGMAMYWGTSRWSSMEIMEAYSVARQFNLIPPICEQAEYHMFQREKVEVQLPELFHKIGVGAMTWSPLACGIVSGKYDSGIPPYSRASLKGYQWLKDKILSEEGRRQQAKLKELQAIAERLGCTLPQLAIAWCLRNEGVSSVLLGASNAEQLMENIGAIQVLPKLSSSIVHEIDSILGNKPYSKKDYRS

[5] = target: Voltage-gated potassium channel subunit beta-2 (Rattus norvegicus) (UniProt P62483); experiment: enhancers of rat Kvbeta2 NADPH turnover – biochemical, NADPH fluorescence, primary screen (AID 623;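 active = NADPH fluorescence slope more negative than the mean of all samples by about 3 SD, 99.7% confidence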;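 note: fluorescence intensity change per second fitted from 20 to 320 s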); conditions: Recombinant KvBeta, NADPH fluorescence decrease slope, 10 min; at 10 µM; stronger effect = lower value
[6] = target: Muscarinic acetylcholine receptor M4 (Homo sapiens) (UniProt P08173); experiment: M4-linked GIRK flux change, two-sided – cell-based, HEK293 M4/GIRK, thallium flux, BTC-AM, M4 allosteric agonist project, primary screen (AID 625); conditions: at 10 µM, actives lie on both sides;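 note: thallium influx through GIRK channels coupled to M4 in HEK293 cells with BTC-AM dye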
Sequence of Muscarinic acetylcholine receptor M4 (Homo sapiens) (P08173 whole entry, looked up): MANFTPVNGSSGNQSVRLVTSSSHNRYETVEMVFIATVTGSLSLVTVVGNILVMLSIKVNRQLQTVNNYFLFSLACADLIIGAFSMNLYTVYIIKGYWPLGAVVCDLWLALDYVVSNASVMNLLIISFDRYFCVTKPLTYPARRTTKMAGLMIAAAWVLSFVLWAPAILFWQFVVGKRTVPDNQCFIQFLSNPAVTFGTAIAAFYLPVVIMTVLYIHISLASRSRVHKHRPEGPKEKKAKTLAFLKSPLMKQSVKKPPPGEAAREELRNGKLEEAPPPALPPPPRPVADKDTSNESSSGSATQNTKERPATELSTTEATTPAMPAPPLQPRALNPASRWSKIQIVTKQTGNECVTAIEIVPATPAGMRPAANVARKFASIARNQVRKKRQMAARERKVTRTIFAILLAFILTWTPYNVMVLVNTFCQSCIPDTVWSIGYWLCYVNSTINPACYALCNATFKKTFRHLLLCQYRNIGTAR
In short: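 assay system = HEK293 cells with M4 receptor and GIRK channels | medium = pH 7.3 thallium assay buffer | doses = 10 µM final, single point | timing = cells overnight at 37 °C, BTC-AM loading 1 h, reads 2 min total | signal = BTC-AM fluorescence, 1 Hz kinetic reads | read-out = post-addition slope, 15–24 s, of baseline-normalized fluorescence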

[7] = blockers of RIG-like receptor reporter activation – cell-based, Sendai virus stimulus, luciferase, 10K MLSCN set, TLR/RLR signaling modifier project, primary screen (AID 602276;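 active = inhibition at or above 50% at 10 µM; inactive = inhibition below 50%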;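 note: firefly luciferase from ISG56 promoter only with Renilla not read in this screen; 0% = Sendai virus plus DMSO and 100% = medium plus DMSO without virus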); conditions: HEK293 RL24 IRF3 luciferase reporter, at 10 µM, stronger effect = higher value
[8] = TLR3 IRF3 reporter activation blockers – cell-based, poly I:C stimulus, luciferase, 10K MLSCN set, primary screen (AID 602277;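 active = inhibition of the reporter signal at or above 50%; inactive = inhibition below 50%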); conditions: HEK293-TLR3 RL24 IRF3 luciferase reporter, at 10 µM, stronger effect = higher value

Row | Structure (SMILES) | cell count [1] | inhibition [1] | inhibition of aggregation [2] | nuclei count [2] | inhibition [3] | nuclei count [3] | fluorescence slope [4] | NADPH fluorescence slope [5] | fluorescence slope [6] | inhibition [7] | inhibition [8]
1 | CSc1ccccc1NC(=O)CN(Cc1ccccc1)S(C)(=O)=O | 768 | -15.1% (inactive) | -4.2% (inactive) | 115% | -78.6% (inactive) | 103% | -0.564 (inactive) | -3.2e-05 (inactive) | 0.00609 (inactive) | 21.8% (inactive) | 19.7% (inactive)
2 | COc1ccc(CC(=O)Nc2c3c(nn2-c2cccc(Cl)c2)CS(=O)(=O)C3)cc1 | 785 | -11.6% (inactive) | -2.4% (inactive) | 98.5% | -28.2% (inactive) | 107% | -0.529 (inactive) | 1.2e-05 (inactive) | 0.00322 (inactive) | 19.7% (inactive) | 20.9% (inactive)
3 | CN(C)C(CNc1nnnn1-c1ccccc1)c1ccco1 (stereo not drawn) | 632 | -7.3% (inactive) | -11.4% (inactive) | 96% | -23.9% (inactive) | 116% | -0.584 (inactive) | 4.2e-06 (inactive) | 0.00677 (inactive) | 8.59% (inactive) | 19.2% (inactive)
4 | COc1cc(OC)cc(C(=O)N2CCN(C(=O)c3ccc(OC)c(OC)c3)CC2)c1 | 358 | -2% (inactive) | -5.3% (inactive) | 126% | -20.6% (inactive) | 89.3% | -0.603 (inactive) | 3.5e-06 (inactive) | 0.00572 (inactive) | 4.07% (inactive) | 14.7% (inactive)
5 | CCOc1ccc2ccccc2c1/C=N/n1cncn1 | 416 | 3.4% (inactive) | 9.7% (inactive) | 97.3% | -92.4% (inactive) | 120% | -0.605 (inactive) | -4.9e-05 (inactive) | 0.0038 (inactive) | 11.7% (inactive) | -8.9% (inactive)
6 | Cc1ccc(/C(O)=C2\C(=O)C(=O)N(CCCN(C)C)C2c2ccccn2)cc1 (stereo not drawn) | 536 | 0.9% (inactive) | -3.7% (inactive) | 98.9% | -53.4% (inactive) | 132% | -0.514 (inactive) | -0.000162 (inactive) | 0.00375 (inactive) | 16.3% (inactive) | 8.71% (inactive)
7 | O=C(Nc1ccccc1C(=O)NCC1CCCO1)c1ccco1 (stereo not drawn) | 304 | -8% (inactive) | -23.2% (inactive) | 95.5% | -50.7% (inactive) | 123% | -0.458 (inactive) | 2.2e-05 (inactive) | 0.00531 (inactive) | 9.09% (inactive) | 15.4% (inactive)
8 | Cc1cnc(-c2nnc(N(C)C(=O)C3CCOC3)s2)cn1 (stereo not drawn) | 340 | -12.1% (inactive) | 26.6% (inactive) | 79% | 41.6% (inactive) | 88.5% | -0.552 (inactive) | -6.2e-06 (inactive) | 0.00481 (inactive) | -2.32% (inactive) | -11.8% (inactive)
9 | C1=CC2CC1CC2CN1CCN(c2ccccc2)CC1 (stereo not drawn) | 411 | 1.5% (inactive) | -19.6% (inactive) | 114% | -37.7% (inactive) | 100% | -0.479 (inactive) | -2.1e-05 (inactive) | 0.00448 (inactive) | 2.18% (inactive) | 4.2% (inactive)
10 | COc1ccccc1C(=O)Nc1ccccc1C(=O)N1CCCC1 | 675 | -6.5% (inactive) | -2.4% (inactive) | 108% | -95.5% (inactive) | 115% | -0.583 (inactive) | -5.2e-05 (inactive) | 0.00691 (inactive) | 15.4% (inactive) | 17% (inactive)
11 | CCCC1C(C#N)=C(N)Oc2n[nH]c(C(C)(C)C)c21 (stereo not drawn) | 330 | -6.9% (inactive) | -30.2% (inactive) | 102% | 26.6% (inactive) | 115% | -0.571 (inactive) | -3.1e-05 (inactive) | 0.00609 (inactive) | 13.9% (inactive) | 21.8% (inactive)
12 | CC(C)(C)C1CCc2c(sc3c2C(=O)NC(c2ccco2)N3)C1 (stereo not drawn) | 639 | -34.8% (inactive) | 14.3% (inactive) | 125% | 15.7% (inactive) | 97% | -0.506 (inactive) | 2.4e-05 (inactive) | 0.00491 (inactive) | -39.4% (inactive) | -133% (inactive)
13 | O=C(NCCCN1CCN(CCCNC(=O)c2ccc(F)cc2)CC1)c1ccc(F)cc1 | 364 | -1.1% (inactive) | -1.8% (inactive) | 109% | 4.2% (inactive) | 102% | -0.528 (inactive) | 1.1e-05 (inactive) | 0.00616 (inactive) | 14.8% (inactive) | 23.9% (inactive)
14 | O=C(O)CCc1ccc(-c2cccs2)n1CCC(=O)O | 828 | -2.7% (inactive) | -3.1% (inactive) | 95.6% | -43% (inactive) | 116% | -0.55 (inactive) | -5.2e-05 (inactive) | 0.00465 (inactive) | 14.7% (inactive) | 20.5% (inactive)
15 | CN1C(=O)CC(C(=O)Nc2ccc(F)cc2)SC1=Nc1ccc2c(c1)OCO2 (stereo not drawn) | 715 | -5.4% (inactive) | 11.5% (inactive) | 117% | -15.7% (inactive) | 118% | -0.269 (inactive) | -3.8e-05 (inactive) | 0.0044 (inactive) | 16.1% (inactive) | 4.96% (inactive)
16 | Cc1ccc(-c2cc(C(=O)Nc3cc(C)ccc3C)[nH]n2)c(O)c1 | 390 | -4.3% (inactive) | 3.8% (inactive) | 120% | -50.5% (inactive) | 144% | -0.362 (inactive) | 2.9e-05 (inactive) | 0.00727 (inactive) | -2.53% (inactive) | -27.3% (inactive)
17 | Clc1ccc(Cn2ncc3c(NCc4cccnc4)ncnc32)cc1 | 321 | -13.5% (inactive) | -3.5% (inactive) | 113% | 41.6% (inactive) | 82% | -0.55 (inactive) | -0.000128 (inactive) | 0.00407 (inactive) | 13.3% (inactive) | -35.2% (inactive)
18 | c1ccc(Cn2nnc3c(N4CCC5(CC4)OCCO5)ncnc32)cc1 | 382 | -1.3% (inactive) | 0.3% (inactive) | 103% | -346% (inactive) | 144% | -0.522 (inactive) | -5.2e-05 (inactive) | 0.00535 (inactive) | 3.41% (inactive) | 6.57% (inactive)
19 | COc1ccc(C2=NOC(C(=O)NCc3ccc(F)cc3)C2)cc1OC (stereo not drawn) | 601 | 14.3% (inactive) | -82.4% (inactive) | 2.5% | -172% (inactive) | 99.1% | -0.493 (inactive) | 4.2e-05 (inactive) | 0.00618 (inactive) | 22.8% (inactive) | 82.8% (active)
20 | CCS(=O)(=O)Nc1ccc(C(=O)CC2(O)C(=O)Nc3ccccc32)cc1 (stereo not drawn) | 602 | -11.9% (inactive) | -19.6% (inactive) | 110% | 11.8% (inactive) | 107% | -0.521 (inactive) | 0.000137 (inactive) | 0.00663 (inactive) | 14.3% (inactive) | 18.7% (inactive)
21 | COc1cc(OC)c(C(=O)Nc2ncn[nH]2)cc1OC | 667 | -1.1% (inactive) | -12% (inactive) | 107% | -95.9% (inactive) | 108% | -0.537 (inactive) | -0.000156 (inactive) | 0.00435 (inactive) | 17.7% (inactive) | 19.5% (inactive)
22 | CCCCN(CCCC)CCCNC(=O)CC1Oc2ccc(C)cc2NC1=O (stereo not drawn) | 618 | -18.4% (inactive) | 4.4% (inactive) | 110% | -6.4% (inactive) | 92.1% | -0.242 (inactive) | -7e-06 (inactive) | 0.00528 (inactive) | 17.2% (inactive) | 23.7% (inactive)
23 | CCOC(=O)N1CCN(C(=O)c2ccc3c(=O)n(CCc4ccccc4)c(=O)[nH]c3c2)CC1 | 784 | -7.8% (inactive) | 5.4% (inactive) | 111% | -60% (inactive) | 115% | -0.307 (inactive) | 4.7e-06 (inactive) | 0.00774 (inactive) | -16.4% (inactive) | -40% (inactive)
24 | CCOC(=O)c1c(NC(=O)CSc2nnc(-c3cccnc3)o2)sc(C)c1C | 431 | -13.1% (inactive) | 24.3% (inactive) | 73.6% | -15% (inactive) | 98.1% | -0.484 (inactive) | 4.4e-06 (inactive) | 0.00591 (inactive) | 3.63% (inactive) | 16.6% (inactive)
25 | CCCN(S(=O)(=O)c1ccc(OCC)cc1)S(=O)(=O)c1cccs1 | 457 | 7.4% (inactive) | -7.2% (inactive) | 109% | -52.8% (inactive) | 101% | -0.481 (inactive) | 0.0001 (inactive) | 0.00646 (inactive) | -4.95% (inactive) | 2.38% (inactive)
26 | O=C(COc1ccc(Cl)cc1)Nc1nc(-c2cccs2)cs1 | 718 | -6.1% (inactive) | -1.6% (inactive) | 110% | -32.4% (inactive) | 114% | -0.567 (inactive) | 2.5e-05 (inactive) | 0.00605 (inactive) | 1.13% (inactive) | 0.877% (inactive)
27 | CCOC(=O)c1cccc(NC(=O)CSc2nc3ccccc3c(=O)n2CC)c1 | 360 | 4.2% (inactive) | 7.7% (inactive) | 98.9% | -1.3% (inactive) | 104% | -0.465 (inactive) | 2.3e-05 (inactive) | 0.00728 (inactive) | 9.39% (inactive) | 18.3% (inactive)
28 | Cc1cc(Nc2ccccc2)n(CCC#N)n1 | 350 | 1.6% (inactive) | -7.9% (inactive) | 96.4% | -89.1% (inactive) | 129% | -0.415 (inactive) | -8.1e-05 (inactive) | 0.00613 (inactive) | 15.7% (inactive) | 14.3% (inactive)
